Shown are actives, neighbours in structure and some others; about 2.5% of the full set was active somewhere.
TRPC4 inh: TRPC4 (mouse) channel inhibition; Q9QUQ5; HEK293 TRPC4beta/mu-opioid, DAMGO-evoked Fluo4 calcium flux; stronger effect = lower value; B-score at 10 µM; 0.39% of 300,000 active;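 active = B-score over 3 SD under the library average, no early fluorescence shift, positive overall ratio signal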
Target sequence (Q9QUQ5 whole entry, looked up): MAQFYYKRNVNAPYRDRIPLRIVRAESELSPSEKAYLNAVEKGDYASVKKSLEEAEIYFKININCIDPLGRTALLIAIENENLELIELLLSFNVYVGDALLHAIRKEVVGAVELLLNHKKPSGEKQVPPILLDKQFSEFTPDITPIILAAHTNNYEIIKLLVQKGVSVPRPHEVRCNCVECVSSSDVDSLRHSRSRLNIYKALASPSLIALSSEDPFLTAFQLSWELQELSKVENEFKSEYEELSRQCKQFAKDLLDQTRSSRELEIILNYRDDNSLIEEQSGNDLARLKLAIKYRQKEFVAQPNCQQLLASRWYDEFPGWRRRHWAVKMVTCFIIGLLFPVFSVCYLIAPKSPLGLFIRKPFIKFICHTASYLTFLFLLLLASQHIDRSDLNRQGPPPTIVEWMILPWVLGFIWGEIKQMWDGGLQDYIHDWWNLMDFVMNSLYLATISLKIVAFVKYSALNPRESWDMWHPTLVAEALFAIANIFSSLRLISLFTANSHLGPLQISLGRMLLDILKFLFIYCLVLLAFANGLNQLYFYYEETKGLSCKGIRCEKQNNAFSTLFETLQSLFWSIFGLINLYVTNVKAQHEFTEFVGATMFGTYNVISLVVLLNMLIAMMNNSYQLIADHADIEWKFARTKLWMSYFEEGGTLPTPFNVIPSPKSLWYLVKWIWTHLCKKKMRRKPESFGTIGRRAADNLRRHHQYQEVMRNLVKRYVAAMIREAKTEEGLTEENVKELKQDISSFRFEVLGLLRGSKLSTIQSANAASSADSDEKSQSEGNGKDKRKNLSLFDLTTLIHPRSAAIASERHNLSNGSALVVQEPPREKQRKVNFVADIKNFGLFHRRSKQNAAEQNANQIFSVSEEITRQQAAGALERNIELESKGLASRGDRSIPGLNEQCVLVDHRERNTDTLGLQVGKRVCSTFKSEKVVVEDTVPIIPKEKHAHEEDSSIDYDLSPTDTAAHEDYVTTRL
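Test system – stable TRPC4beta/mu-opioid receptor HEK293 cells · Probe or stimulus – DAMGO, a submaximal dose followed by a maximal one · Dosing – one concentration per compound · Signal – Fluo4 calcium fluorescence by kinetic imaging, 5 s 1 Hz baseline · Evaluation – per-well B score of integrated baseline-normalized Fluo4 ratio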
TRPC4 potent: allosterically enhances the mouse TRPC4 cation channel; HEK293 TRPC4beta/mu-opioid, DAMGO EC20, Fluo-4 Ca2+ flux; stronger effect = higher value; B-score at 10 µM; 0.42% of 310,000 active; AID 2227;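 active = B-score of calcium response area above 5 SD of library B-scores, with initial fluorescence ratio within 5 SD of library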
TRPC6 inh: mouse TRPC6 channel inhibition | B-score at 10 µM | HEK293-TRPC6, membrane potential dye, ACh-evoked depolarization; stronger effect = lower value | Q61143 | 1.1% of 310,000 active | AID 2553;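 active = B-score under library mean minus 3 SD, initial fluorescence not abnormally high, positive integrated signal ratio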;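 note: B-score derived from integrated fluorescence ratio over the kinetic read; more negative B-score means stronger inhibition of depolarization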
TRPC6 act: mouse TRPC6 channel activation; Q61143; HEK293-TRPC6 membrane potential dye fluorescence; stronger effect = higher value; B-score at 10 µM; 0.13% of 310,000 active;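 active = B-score of the integrated fluorescence ratio above library mean plus 3 SD, and starting fluorescence ratio within library mean plus 5 SD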;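 note: higher score means more depolarization so channel activation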
TRPC4 agonist: TRPC4 (mouse) channel activation; HEK293 TRPC4beta/mu-opioid, Fluo4 calcium fluorescence; stronger effect = higher value; 0.49% of 310,000 active; B-score at 10 µM;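 active = B-score above 5 SD of library B-scores, and initial fluorescence ratio not above library mean plus 5 SD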;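 note: positive B-score marks a calcium rise read as TRPC4 activation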
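system = HEK293 cells stably co-expressing mouse TRPC4beta and mu-opioid receptor | schedule = Fluo4 dye loading 45 min at room temperature, 110 s recording | measure = B-scored integrated calcium fluorescence ratio | signal = Fluo4 calcium-sensitive dye fluorescence, kinetic, 1 Hz baseline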
Platelet DG rel: modulates dense granule release in human platelets; human platelet-rich plasma, SFLLRN dense granule ATP release, luminescence; inhibition, %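 (compounds screened at 7.5 µM in platelet-rich plasma)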; 0.22% of 300,000 active; AID 1663;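 active = mean replicate score, as percent of positive control, at or above 50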
Hits are given with their value.

Results for Cc1ccc(O)c(NC(=S)NC(=O)Cc2ccc(Cl)cc2)c1 ?
TRPC4 inh: inactive; TRPC4 potent: 12; TRPC6 inh: inactive; TRPC6 act: inactive; TRPC4 agonist: inactive; Platelet DG rel: inactive

What do the screens show for `Cc1ccc(-c2csc(N(CCCN(C)C)C(=O)c3ccco3)n2)cc1`?
TRPC4 inh: -6; TRPC4 potent: inactive; TRPC6 inh: inactive; TRPC6 act: inactive; TRPC4 agonist: inactive; Platelet DG rel: inactive

What do the screens show for `CCn1cc(CNCc2cn(-c3ccccc3C)nc2-c2ccc(OC)c(F)c2)cn1`?
TRPC4 inh: inactive; TRPC4 potent: inactive; TRPC6 inh: inactive; TRPC6 act: inactive; TRPC4 agonist: 129; Platelet DG rel: inactive

How did CNC(=O)C12N=CNN=C1N(C)C(=O)N2C (configuration not stated) do in these assays?
TRPC4 inh: inactive; TRPC4 potent: inactive; TRPC6 inh: inactive; TRPC6 act: inactive; TRPC4 agonist: inactive; Platelet DG rel: inactive

What do the screens show for `Cc1cc(C)n(C(=O)CNC(=O)c2cccc(Cl)c2)n1`?
TRPC4 inh: inactive; TRPC4 potent: inactive; TRPC6 inh: inactive; TRPC6 act: inactive; TRPC4 agonist: inactive; Platelet DG rel: inactive

Results for CN1CCN(c2ccc(Cl)cc2NC(=O)/C=C/c2ccc(F)cc2)CC1 ?
TRPC4 inh: inactive; TRPC4 potent: 13; TRPC6 inh: inactive; TRPC6 act: inactive; TRPC4 agonist: inactive; Platelet DG rel: inactive

What do the screens show for `NCCOc1ccc(C23CC4CC(CC(C4)C2)C3)cc1`?
TRPC4 inh: inactive; TRPC4 potent: inactive; TRPC6 inh: inactive; TRPC6 act: inactive; TRPC4 agonist: inactive; Platelet DG rel: inactive

How did Cc1ccc2c(C)c(C(=O)N(Cc3ccccc3)C3CCS(=O)(=O)C3)oc2c1 (configuration not stated) do in these assays?
TRPC4 inh: inactive; TRPC4 potent: inactive; TRPC6 inh: inactive; TRPC6 act: inactive; TRPC4 agonist: inactive; Platelet DG rel: inactive

What do the screens show for `Cc1ccn2c(NC3CCCCC3)c(C(C)C)nc2c1`?
TRPC4 inh: -7; TRPC4 potent: inactive; TRPC6 inh: inactive; TRPC6 act: inactive; TRPC4 agonist: inactive; Platelet DG rel: inactive

What do the screens show for `O=C(NC1CC1)C1=C[C@H](c2csc3ccccc23)C[C@H](OCc2ccc(CO)cc2)O1`?
TRPC4 inh: inactive; TRPC4 potent: inactive; TRPC6 inh: inactive; TRPC6 act: inactive; TRPC4 agonist: 113; Platelet DG rel: inactive

What do the screens show for `CCN(CC)CCOCCOC(=O)C1(c2ccccc2)CCCC1`?
TRPC4 inh: inactive; TRPC4 potent: inactive; TRPC6 inh: inactive; TRPC6 act: inactive; TRPC4 agonist: inactive; Platelet DG rel: inactive

What do the screens show for `CC(C)Oc1ccccc1-c1cc(C(=O)N/N=C/c2cccnc2)c2ccccc2n1`?
TRPC4 inh: inactive; TRPC4 potent: inactive; TRPC6 inh: inactive; TRPC6 act: inactive; TRPC4 agonist: inactive; Platelet DG rel: inactive

Results for CCOC(=O)C1CCCN(Cc2cccc(Oc3ccccc3)c2)C1 (configuration not stated) ?
TRPC4 inh: inactive; TRPC4 potent: inactive; TRPC6 inh: inactive; TRPC6 act: inactive; TRPC4 agonist: inactive; Platelet DG rel: inactive

Results for O=C(COC(=O)CCC(=O)c1ccc(F)cc1)Nc1cccc(S(=O)(=O)N2CCCC2)c1 ?
TRPC4 inh: inactive; TRPC4 potent: inactive; TRPC6 inh: inactive; TRPC6 act: inactive; TRPC4 agonist: inactive; Platelet DG rel: 59

Results for COc1ccc(CCN2C(=S)N(C)C(=O)C2CC(=O)Nc2ccc(F)cc2)cc1 (configuration not stated) ?
TRPC4 inh: inactive; TRPC4 potent: inactive; TRPC6 inh: inactive; TRPC6 act: inactive; TRPC4 agonist: 120; Platelet DG rel: inactive

How did NC(=O)N/N=C1\c2ccccc2-c2c(C(N)=O)cccc21 do in these assays?
TRPC4 inh: -5; TRPC4 potent: inactive; TRPC6 inh: inactive; TRPC6 act: inactive; TRPC4 agonist: inactive; Platelet DG rel: inactive

How did COC(=O)CCc1c(C)c(C(=O)c2cc(OC)c(OC)c(OC)c2)c2ccccn12 do in these assays?
TRPC4 inh: inactive; TRPC4 potent: inactive; TRPC6 inh: inactive; TRPC6 act: inactive; TRPC4 agonist: inactive; Platelet DG rel: inactive

What do the screens show for `Cc1ccc(CN(C(=O)c2cc(=O)c3cc(Cl)c(C)cc3o2)C2CCS(=O)(=O)C2)cc1` (configuration not stated)?
TRPC4 inh: inactive; TRPC4 potent: 19; TRPC6 inh: inactive; TRPC6 act: inactive; TRPC4 agonist: inactive; Platelet DG rel: inactive

What do the screens show for `COCCN1CCN(c2c(C)c(C)nc3cc(-c4cccc(OC)c4)nn23)CC1`?
TRPC4 inh: inactive; TRPC4 potent: inactive; TRPC6 inh: inactive; TRPC6 act: inactive; TRPC4 agonist: 48; Platelet DG rel: inactive

Results for CCc1ccc(NC(=O)N(CCN(C)C)C(C)c2cccnc2)cc1 (configuration not stated) ?
TRPC4 inh: inactive; TRPC4 potent: inactive; TRPC6 inh: inactive; TRPC6 act: inactive; TRPC4 agonist: 72; Platelet DG rel: inactive

What do the screens show for `Cc1cccnc1NC(=O)CCNC(=O)c1ccccc1Cl`?
TRPC4 inh: inactive; TRPC4 potent: inactive; TRPC6 inh: inactive; TRPC6 act: inactive; TRPC4 agonist: inactive; Platelet DG rel: inactive

How did CNC(=O)COc1ccc2oc3c(c2c1)CCCC3 do in these assays?
TRPC4 inh: -6; TRPC4 potent: inactive; TRPC6 inh: inactive; TRPC6 act: inactive; TRPC4 agonist: inactive; Platelet DG rel: inactive

How did COc1cccc(/C=N/Nc2ccc(S(=O)(=O)O)cc2)c1O do in these assays?
TRPC4 inh: inactive; TRPC4 potent: inactive; TRPC6 inh: inactive; TRPC6 act: inactive; TRPC4 agonist: inactive; Platelet DG rel: 55.5

How did C/C(CC(=O)Nc1ccc(C)c(Cl)c1)=N\NC(=O)c1ccco1 do in these assays?
TRPC4 inh: inactive; TRPC4 potent: inactive; TRPC6 inh: inactive; TRPC6 act: inactive; TRPC4 agonist: inactive; Platelet DG rel: inactive

What do the screens show for `CCN(CC)C(=O)CCc1nnc(CCc2c[nH]c3ccccc23)o1`?
TRPC4 inh: inactive; TRPC4 potent: inactive; TRPC6 inh: inactive; TRPC6 act: inactive; TRPC4 agonist: inactive; Platelet DG rel: inactive

How did Cc1c(Cl)cccc1N=C(N)N=C(N)N do in these assays?
TRPC4 inh: inactive; TRPC4 potent: inactive; TRPC6 inh: inactive; TRPC6 act: inactive; TRPC4 agonist: 51; Platelet DG rel: inactive

What do the screens show for `OCC1(CCc2ccccc2)CCN(Cc2cc(Cl)ccc2O)CC1`?
TRPC4 inh: -7; TRPC4 potent: inactive; TRPC6 inh: inactive; TRPC6 act: inactive; TRPC4 agonist: inactive; Platelet DG rel: inactive

What do the screens show for `O=C(CN1C(=O)C2CC=CCC2C1=O)NCC1COc2ccccc2O1` (configuration not stated)?
TRPC4 inh: inactive; TRPC4 potent: inactive; TRPC6 inh: inactive; TRPC6 act: inactive; TRPC4 agonist: inactive; Platelet DG rel: inactive

How did Cc1ncc(CN2CCN(CCc3ccccc3)C(CCO)C2)s1 (configuration not stated) do in these assays?
TRPC4 inh: inactive; TRPC4 potent: inactive; TRPC6 inh: inactive; TRPC6 act: inactive; TRPC4 agonist: inactive; Platelet DG rel: inactive
